Structures are written as SMILES. In brackets after ≈: the same amount, converted by molar mass. Activity calls are given as the source filed them.

The subject of assay [1] is Radical scavenging activity. In words: Antioxidant activity assessed as DPPH radical scavenging activity at 50 ug/ml relative to butylated hydroxytoluene. It is filed as functional. In outline: (§1)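 DPPH radical scavenging assay with BHT as standard antioxidant. Samples were tested at five concentrations (10, 20, 30, 40 and 50 µg/mL) in triplicate, alongside a control at 0 µg/mL. Read-out is % radical scavenging, reported as mean ± SD.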

The test system of assay [2] is Radical scavenging activity. Nature of the assay: Antioxidant activity assessed as DPPH radical scavenging activity at 40 ug/ml relative to butylated hydroxytoluene. It is filed as functional. In outline:
as §1

The subject of assay [3] is Radical scavenging activity. In words: Antioxidant activity assessed as DPPH radical scavenging activity at 30 ug/ml relative to butylated hydroxytoluene. It is filed as functional. In outline:
as §1
On the technique in general: DPPH is a stable violet radical that fades when it is reduced.

Assay [4] has as its system Radical scavenging activity. In words: Antioxidant activity assessed as DPPH radical scavenging activity at 20 ug/ml relative to butylated hydroxytoluene. It counts as functional. The method in brief: as §1
Assay [5] has as its system Radical scavenging activity. In words: Antioxidant activity assessed as DPPH radical scavenging activity at 10 ug/ml relative to butylated hydroxytoluene. It counts as functional. The method in brief:
as §1

For assay [6], the system named is Candida albicans. Nature of the assay: Antifungal activity against Candida albicans by broth dilution technique. It is filed as functional. The method in brief: (§2)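 Broth dilution technique; each MIC (µg/mL) is the mean of three determinations run in triplicate against the bacterial and fungal strains.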
(Broth dilution looks for growth in wells or tubes with falling amounts of substance.)

Assay [7] relates to Aspergillus flavus. In words: Antifungal activity against Aspergillus flavus by broth dilution technique. It counts as functional. In outline:
as §2

Assay [8] concerns Aspergillus niger. In words: Antifungal activity against Aspergillus niger by broth dilution technique. It is filed as functional. The method in brief:
as §2

Assay [9] has as its system Cryptococcus neoformans. Nature of the assay: Antifungal activity against Cryptococcus neoformans by broth dilution technique. It is filed as functional. In outline: as §2
Assay [10] concerns Pseudomonas aeruginosa. In words: Antibacterial activity against Pseudomonas aeruginosa by broth dilution technique. It is filed as functional. The method in brief:
as §2

Assay [11] has as its system Escherichia coli. In words: Antibacterial activity against Escherichia coli by broth dilution technique. It is filed as functional. In outline:
as §2

Assay [12] deals with Streptococcus pyogenes. In words: Antibacterial activity against Streptococcus pyogenes by broth dilution technique. It is filed as functional. In outline: as §2
The test system of assay [13] is Staphylococcus aureus. In words: Antibacterial activity against Staphylococcus aureus by broth dilution technique. It is filed as functional. The method in brief:
as §2

Assay [14] deals with Candida albicans. In words: Antifungal activity against Candida albicans at 200 ug/ml by broth dilution technique. It is filed as functional, organism-based.
In assay [15] the test system is Aspergillus flavus. In words: Antifungal activity against Aspergillus flavus at 200 ug/ml by broth dilution technique. It is filed as functional, organism-based.
The test system of assay [16] is Escherichia coli. Nature of the assay: Antibacterial activity against Escherichia coli at 200 ug/ml by broth dilution technique. It is filed as functional, organism-based.
In assay [17] the test system is Streptococcus pyogenes. In words: Antibacterial activity against Streptococcus pyogenes at 200 ug/ml by broth dilution technique. It is filed as functional, organism-based.

Take `COc1ccccc1-n1cc(C=O)c(-c2c(O)ccc3c(C)cc(=O)oc23)n1`: the Activity in assay [1] was determined as 17.4%; in assay [2], 15.6%; in [3], 13.3%; in [4] it was 12%; in [5], 11.1%. For the same compound, the MIC (usually the smallest concentration in the dilution series that meets the test's criterion for growth inhibition) in [6] worked out at 50 µg/mL (≈ 133 µM); in [7] it was 25 µg/mL (≈ 66.4 µM); in assay [8], 50 µg/mL (≈ 133 µM); in assay [9], 25 µg/mL (≈ 66.4 µM); in assay [10] it was 25 µg/mL (≈ 66.4 µM); in [11], 75 µg/mL (≈ 199 µM). In addition, the MIC in assay [12] turned out to be 50 µg/mL (≈ 133 µM); in assay [13], 30 µg/mL (≈ 79.7 µM).

With `O=C(O)c1cn(C2CC2)c2cc(N3CCNCC3)c(F)cc2c1=O` [CIPROFLOXACIN], the results for the MIC in [11] and in assay [12] were 25 µg/mL (≈ 75.4 µM) and 50 µg/mL (≈ 151 µM), respectively.

Turning to `COc1ccccc1N/N=C(/C)c1c(O)ccc2c(C)cc(=O)oc12`, the MIC worked out at 30 µg/mL (≈ 88.7 µM) in assay [6]; 40 µg/mL (≈ 118 µM) in [7]; 50 µg/mL (≈ 148 µM) in [8]; 40 µg/mL (≈ 118 µM) in [9]; 50 µg/mL (≈ 148 µM) in [11]; 60 µg/mL (≈ 177 µM) in [12]. The compound further returned an MIC in [13] of 30 µg/mL (≈ 88.7 µM). Further, the MIC entry in [10] is “inactive”.

In the case of `C/C(=N/Nc1ccc(Cl)cc1)c1c(O)ccc2c(C)cc(=O)oc12`, the MIC turned out to be 30 µg/mL (≈ 87.5 µM) in [6]; 50 µg/mL (≈ 146 µM) in [7]; 60 µg/mL (≈ 175 µM) in assay [8]; 25 µg/mL (≈ 72.9 µM) in [9]; 25 µg/mL (≈ 72.9 µM) in [10]; 50 µg/mL (≈ 146 µM) in [11]. The MIC in assay [12] stood at 50 µg/mL (≈ 146 µM); in [13] it was 20 µg/mL (≈ 58.3 µM).

Turning to `Cc1cc(=O)oc2c(-c3nn(-c4ccc([N+](=O)[O-])cc4[N+](=O)[O-])cc3C=O)c(O)ccc12`, the Activity was 56% in assay [1]; 51.1% in [2]; 47.1% in [3]; 41.9% in assay [4]; 34.7% in assay [5]. The MIC result in [6], in assay [7], in assay [8] and in assay [9] was “inactive” in each case. The MIC was 20 µg/mL (≈ 45.8 µM) in assay [10], 40 µg/mL (≈ 91.7 µM) in assay [11], 75 µg/mL (≈ 172 µM) in assay [12] and 40 µg/mL (≈ 91.7 µM) in [13].

As to `C/C(=N/Nc1ccccc1C)c1c(O)ccc2c(C)cc(=O)oc12`, the outcome in [14] and in assay [15] was inactive. Further, the MIC worked out at 75 µg/mL (≈ 233 µM) in [8]; 40 µg/mL (≈ 124 µM) in assay [9]; 100 µg/mL (≈ 310 µM) in assay [10]; 75 µg/mL (≈ 233 µM) in assay [11]; 50 µg/mL (≈ 155 µM) in [12]; 40 µg/mL (≈ 124 µM) in assay [13].

Regarding `Cc1cc(=O)oc2c(-c3nn(-c4ccccc4)cc3C=O)c(O)ccc12`, the Activity in [1] came to 57.8%; in [2] it was 50.1%; in assay [3], 46.4%; in assay [4], 42.1%; in assay [5] it was 39.4%. Moreover, the outcome in [14] and in assay [15] was inactive. Also, the MIC in [8] came out at 100 µg/mL (≈ 289 µM); in assay [9] it was 50 µg/mL (≈ 144 µM); in assay [10] it was 50 µg/mL (≈ 144 µM); in assay [11], 30 µg/mL (≈ 86.6 µM). Besides, the MIC entry in [12] and in assay [13] was “inactive” each time.

`C/C(=N/Nc1ccccc1)c1c(O)ccc2c(C)cc(=O)oc12`: the result in assay [16] and in [17] was inactive. Moreover, the MIC was 50 µg/mL (≈ 162 µM) in assay [6]; 75 µg/mL (≈ 243 µM) in assay [7]; 75 µg/mL (≈ 243 µM) in [8]; 50 µg/mL (≈ 162 µM) in assay [9]; 25 µg/mL (≈ 81.1 µM) in assay [10]; 40 µg/mL (≈ 130 µM) in assay [13]. Moreover, the MIC entry in assay [11] and in [12] was “inactive” throughout.

With `C/C(=N/Nc1ccc([N+](=O)[O-])cc1[N+](=O)[O-])c1c(O)ccc2c(C)cc(=O)oc12`, the MIC result in assay [6], in assay [7], in [8], in [9], in assay [10] and in assay [11] was “inactive” in each case. In addition, the MIC in assay [12] is 75 µg/mL (≈ 188 µM); in assay [13] it was 50 µg/mL (≈ 126 µM).

Consider `C[C@@H]1[C@H](O)[C@@H](C)/C=C/C=C/C=C/C=C/C=C/C=C/C=C/[C@H](O[C@@H]2O[C@H](C)[C@@H](O)[C@H](N)[C@@H]2O)C[C@@H]2O[C@](O)(C[C@@H](O)C[C@@H](O)[C@H](O)CC[C@@H](O)C[C@@H](O)CC(=O)O[C@H]1C)C[C@H](O)[C@H]2C(=O)O` [AMPHOTERICIN B], for which the MIC stood at 25 µg/mL (≈ 27.1 µM) in [6], 50 µg/mL (≈ 54.1 µM) in [7], 50 µg/mL (≈ 54.1 µM) in assay [8] and 25 µg/mL (≈ 27.1 µM) in [9].

As for `Cc1cc(=O)oc2c(-c3nn(-c4ccc(Cl)cc4)cc3C=O)c(O)ccc12`, the Activity in assay [1] turned out to be 69.3%; in assay [2], 63.9%; in [3], 58.1%; in assay [4], 53.3%; in assay [5], 48.9%. For the same compound, the MIC in assay [6] is 25 µg/mL (≈ 65.7 µM); in assay [7], 60 µg/mL (≈ 158 µM); in assay [8], 40 µg/mL (≈ 105 µM); in [9], 15 µg/mL (≈ 39.4 µM); in [10], 15 µg/mL (≈ 39.4 µM); in [11], 30 µg/mL (≈ 78.8 µM). The MIC amounted to 35 µg/mL (≈ 91.9 µM) in assay [12] and 15 µg/mL (≈ 39.4 µM) in assay [13].

`Cc1ccccc1-n1cc(C=O)c(-c2c(O)ccc3c(C)cc(=O)oc23)n1`: the Activity in assay [1] is 17.1%; in assay [2], 15.1%; in [3], 14.1%; in assay [4], 13.8%; in [5], 12.8%. For the same compound, the outcome in assay [14] and in [15] was inactive. In addition, the MIC in [8] was 60 µg/mL (≈ 166 µM); in assay [9] it was 30 µg/mL (≈ 83.2 µM); in assay [10] it was 50 µg/mL (≈ 139 µM); in assay [11] it was 40 µg/mL (≈ 111 µM); in assay [12], 50 µg/mL (≈ 139 µM); in [13], 30 µg/mL (≈ 83.2 µM).

These data come from ChEMBL document CHEMBL2439956, “Synthesis and biological evaluation of novel formyl-pyrazoles bearing coumarin moiety as potent antimicrobial and antioxidant agents” (2013).
